# From ChEMBL document CHEMBL5150051, “Identification and Characterization of a Novel Indoleamine 2,3-Dioxygenase 1 Protein Degrader for Glioblastoma” (J Med Chem, 2022)
# Calls of active or inactive are those of the source. The calls are words filed in the database; no cut-off is given here.
# What was measured:
# [1] = Drug uptake in C57BL/6 mouse pancreas at 50 mg/kg, ip treated 5 days/week for 3 weeks by LC/MS/MS analysis; format: ADME, organism-based; conditions: in vivo, 504 h
# [2] = target: T1, Protein cereblon/Indoleamine 2,3-dioxygenase 1 (Homo sapiens, UniProt P14902+Q96SW2); experiment: Protac activity at CRBN/IDO1 in IFNgamma-stimulated human OVCAR-5 cells assessed as decrease in kynurenine level at 10 uM measured after 24 hrs by Ehrlich's test; format: cell-based
# [3] = target: T1, Protein cereblon/Indoleamine 2,3-dioxygenase 1; experiment: Protac activity at IDO1/CRBN in IFNgamma-stimulated human GBM6 cells assessed as IDO1 degradation measured after 24 hrs by Western blotting analysis; format: cell-based; conditions: dose 0.1-10 µM, DDE = dose-dependent effect
# [4] = target: T1, Protein cereblon/Indoleamine 2,3-dioxygenase 1; experiment: Protac activity at CRBN/IDO1-HA expressed in human U87 cells assessed as IDO1 degradation measured at 1 to 10 uM after 24 hrs by Western blotting analysis; format: cell-based; conditions: dose 1-10 µM
# [5] = Drug uptake in C57BL/6 mouse brain at 10 to 100 mg/kg, ip treated 5 days/week for 3 weeks by LC/MS/MS analysis; format: ADME, organism-based; conditions: in vivo, 504 h, dose 10-100 mg/kg
# Outline: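 Male C57BL/6 mice dosed ip at 10, 25, 50 or 100 mg/kg, 5 days/week for 3 weeks, alongside vehicle. After 3 weeks, serum and brain homogenate were analysed by mass spectrometry for drug level; mean ± SEM, n = 3 mice/dose.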
# [6] = Drug uptake in C57BL/6 mouse intestine at 100 mg/kg, ip treated 5 days/week for 3 weeks by LC/MS/MS analysis; format: ADME, organism-based; conditions: in vivo, 504 h
# [7] = target: T1, Protein cereblon/Indoleamine 2,3-dioxygenase 1; experiment: Protac activity at IDO1/CRBN in human U87 cells assessed as IDO1 degradation at 10 uM measured after compound washout by Western blotting analysis relative to control; format: cell-based
# Outline: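 U87 cells exposed to PROTAC for 24 h, after which compound was fully withdrawn from the medium and culture continued without it for up to 48 h. IDO1 levels then assessed by western blot.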
# [8] = target: T1, Protein cereblon/Indoleamine 2,3-dioxygenase 1; experiment: Protac activity at CRBN/IDO1 non-enzyme mediated NF-kappaB signal in IFNgamma-stimulated human MDA-MB-231 cells assessed as decrease in p65 phosphorylation at 0.1 to 10 uM measured after 24 hrs Western blotting assay; format: cell-based; conditions: dose 0.1-10 µM
# Outline: (§1)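 IFNγ-stimulated cells were induced for 24 h, then treated at several concentrations for 24 h. Lysates were western blotted for IDO1, phospho-p65, total p65 and GAPDH.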
# [9] = target: T1, Protein cereblon/Indoleamine 2,3-dioxygenase 1; experiment: Protac activity at CRBN/IDO1 non-enzyme mediated NF-kappaB signal in IFNgamma-stimulated human U87 cells assessed as decrease in p65 phosphorylation at 0.1 to 10 uM measured after 24 hrs Western blotting assay; format: cell-based; conditions: dose 0.1-10 µM; outline: as §1
# [10] = target: T1, Protein cereblon/Indoleamine 2,3-dioxygenase 1; experiment: Protac activity at CRBN/IDO1-HA expressed in human U87 cells assessed as IDO1 degradation in intracellular cytoplasmic compartment measured at 1 to 10 uM after 24 hrs by Western blotting analysis; format: subcellular; conditions: Cytoplasm, dose 1-10 µM
# [11] = target: T1, Protein cereblon/Indoleamine 2,3-dioxygenase 1; experiment: Protac activity at CRBN/IDO1 non-enzyme mediated p65 phosphorylation in enzyme-null cDNA transfected in IFNgamma-stimulated human U87 cells measured at 0.1 to 10 uM after 24 hrs by Western blotting analysis; format: cell-based; conditions: dose 0.1-10 µM
# T1 sequence (P14902 whole entry, looked up): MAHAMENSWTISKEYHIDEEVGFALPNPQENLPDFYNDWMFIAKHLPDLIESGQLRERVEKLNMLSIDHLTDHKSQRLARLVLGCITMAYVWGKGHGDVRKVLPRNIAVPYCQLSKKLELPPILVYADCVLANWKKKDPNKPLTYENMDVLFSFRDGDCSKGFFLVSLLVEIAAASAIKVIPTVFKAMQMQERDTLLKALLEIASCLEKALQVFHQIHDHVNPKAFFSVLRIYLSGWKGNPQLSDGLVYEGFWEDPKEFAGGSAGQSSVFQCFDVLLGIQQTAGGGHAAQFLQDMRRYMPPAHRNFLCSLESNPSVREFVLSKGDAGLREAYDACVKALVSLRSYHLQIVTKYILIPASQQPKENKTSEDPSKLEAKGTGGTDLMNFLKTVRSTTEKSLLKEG
# T1 sequence (Q96SW2 whole entry, looked up): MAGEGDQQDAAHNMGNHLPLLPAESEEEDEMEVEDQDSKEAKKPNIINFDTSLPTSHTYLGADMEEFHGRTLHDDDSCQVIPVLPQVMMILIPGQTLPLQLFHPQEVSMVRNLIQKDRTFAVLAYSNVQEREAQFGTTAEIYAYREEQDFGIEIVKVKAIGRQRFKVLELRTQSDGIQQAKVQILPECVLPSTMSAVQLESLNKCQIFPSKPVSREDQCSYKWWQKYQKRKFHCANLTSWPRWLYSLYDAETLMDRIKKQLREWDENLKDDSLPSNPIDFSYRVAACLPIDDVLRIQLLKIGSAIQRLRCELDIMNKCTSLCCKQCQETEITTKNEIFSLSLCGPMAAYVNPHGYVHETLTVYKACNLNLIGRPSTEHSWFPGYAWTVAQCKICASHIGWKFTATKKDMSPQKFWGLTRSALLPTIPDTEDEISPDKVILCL
smiles,measurement,setting,value
C[C@@H](C(=O)Nc1ccc(OC2CCN(C(=O)CCOCCOCCNc3cccc4c3C(=O)N(C3CCC(=O)NC3=O)C4=O)CC2)cc1)[C@H]1CC[C@@H](c2ccnc3ccc(F)cc32)CC1 (stereo partly specified),Drug uptake,[1],Active
same,inhibition,[2],Active
same,Activity,[3],Dde
same,Activity,[4],Active
same,Drug uptake,[5],Active
same,Drug uptake,[6],Active
same,Activity,[7],Active
same,inhibition,[8],Active
same,Activity,[9],Active
same,Activity,[10],Active
same,inhibition,[11],Active
